In ChEMBL document CHEMBL1156273, “Membrane permeable cyclic peptidyl inhibitors against human Peptidylprolyl Isomerase Pin1” (J Med Chem, 2010) one finds Drug uptake and Activity data, which are given here for 8 compounds.

The subject of data set [1] is HeLa. The data set can be described thus: Cellular uptake in human HeLa cells assessed as nuclear localization at 1 uM after 48 hrs by fluorescence microscopy. It is filed as ADME, cell-based. An outline of the steps: (§1)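 HeLa cells in DME + 10% FBS, 1% pen/strep, 37 °C, 5% CO2, grown on cover glass. Given 0 or 1.0 μM FITC-labeled peptide (FITC on the Glu side chain via a Lys linker) for 48 h. Then PBS-washed, fixed in 3.7% paraformaldehyde, permeabilized with goat serum/Triton X-100, DAPI-stained, and imaged by fluorescence microscopy.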

In data set [2] the test system is HeLa. The data set can be described thus: Cellular uptake in human HeLa cells assessed as cytoplasmic localization at 1 uM after 48 hrs by fluorescence microscopy. It is filed as ADME, cell-based. An outline of the steps:
as §1

The subject of another data set is BT-474. The experiment in a line: Antiproliferative activity against human BT474 cells at […] after 6 days. The data set is classed as functional.
For data set [3], the target named is Peptidyl-prolyl cis-trans isomerase NIMA-interacting 1 (Homo sapiens) (UniProt Q13526). The data set can be described thus: Inhibition of Pin1 in human BT474 cells assessed as increase in SMRT level at 5 uM by Western blotting. The data set is classed as cell-based. The following applies: BT-474. The gist of the method:
(§2)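 Cells given peptide for 48 h: HeLa in DME + 10% FBS, pen/strep; BT-474 in Hybri-Care DME + 10% FBS. Vehicle control DMSO. Lysed in RIPA with protease inhibitors, equal protein (Bradford) on 8% SDS-PAGE, nitrocellulose transfer, milk block. Probed with anti-SMRT, anti-PML and anti-β-actin (loading), HRP secondary, chemiluminescent detection.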
(In western blotting, separated proteins are transferred to a membrane and probed.)

Data set [4] has the same target. The experiment in a line: Inhibition of Pin1 in human BT474 cells assessed as increase in PML level at 5 uM by Western blotting. It is filed as cell-based. The note with it: BT-474. The gist of the method: as §2

Each structure is given as a SMILES string. Calls of active or inactive are those of the source. No cut-off for these calls is given here. Square brackets hold non-standard residues; d marks the D form. Peptide text beside a SMILES is read from it. dalloThr(PO3H2) = C[C@@H](OP(=O)(O)O)[C@@H](N)C(=O)O; d(pT) = C[C@H](OP(=O)(O)O)[C@@H](N)C(=O)O; 2Nal = N[C@@H](Cc1ccc2ccccc2c1)C(=O)O; Pip = O=C(O)[C@@H]1CCCCN1

Sequence of Peptidyl-prolyl cis-trans isomerase NIMA-interacting 1 (Homo sapiens) (Q13526 whole entry): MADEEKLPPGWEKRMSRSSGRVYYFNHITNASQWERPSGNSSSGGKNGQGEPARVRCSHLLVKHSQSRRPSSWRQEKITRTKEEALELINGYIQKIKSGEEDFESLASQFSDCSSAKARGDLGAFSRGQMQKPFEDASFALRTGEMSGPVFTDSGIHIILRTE

Consider `C[C@@H](OP(=O)(O)O)[C@H]1NC(=O)[C@@H](CCCNC(=N)N)NC(=O)[C@@H](CCCNC(=N)N)NC(=O)[C@H](CCC(N)=O)NC(=O)[C@H](CCCNC(=N)N)NC(=O)[C@H](Cc2ccc3ccccc3c2)NC(=O)[C@@H]2CCCCN2C1=O`, for which the Drug uptake entry with HeLa [1] and in the data set on HeLa [2] was “Active” in each case.
Consider `C[C@H]1NC(=O)[C@H](CCC(N)=O)NC(=O)[C@H](CCCN)NC(=O)[C@H](Cc2ccc3ccccc3c2)NC(=O)[C@@H]2CCCCN2C(=O)[C@@H]([C@@H](C)OP(=O)(O)O)NC(=O)CNC1=O`, for which, in the data set on BT-474, the result was inactive.
As for `CC1NC(=O)[C@H](CCC(N)=O)NC(=O)[C@H](Cc2ccc(O)cc2)NC(=O)[C@H](Cc2ccc3ccccc3c2)NC(=O)[C@@H]2CCCCN2C(=O)[C@@H]([C@@H](C)OP(=O)(O)O)NC(=O)CN(C)C1=O` (stereo in doubt), the outcome in the data set with BT-474 was inactive.
On to `C[C@H](O)[C@H]1NC(=O)[C@@H](CCCNC(=N)N)NC(=O)[C@@H](CCCNC(=N)N)NC(=O)[C@H](CCC(N)=O)NC(=O)[C@@H](CCCNC(=N)N)NC(=O)[C@@H](CCCNC(=N)N)NC(=O)[C@@H](CCCNC(=N)N)NC(=O)[C@H](CCCNC(=N)N)NC(=O)[C@H](Cc2ccc3ccccc3c2)NC(=O)[C@@H]2CCCCN2C1=O` (cyclo([dR][dR][dT][Pip][2Nal]R[dR][dR][dR]Q)), for which the Drug uptake entry in the data set on HeLa [1] and with HeLa [2] was “Active” each time.
On to `C[C@@H](OP(=O)(O)O)[C@H]1NC(=O)[C@H](CCCNC(=N)N)NC(=O)[C@H](CCCNC(=N)N)NC(=O)[C@H](CCCNC(=N)N)NC(=O)[C@H](CCC(N)=O)NC(=O)[C@H](CCCNC(=N)N)NC(=O)[C@H](CCCNC(=N)N)NC(=O)[C@H](Cc2ccc3ccccc3c2)NC(=O)[C@@H]2CCCCN2C1=O` (cyclo([2Nal]RRQRRR[dalloThr(PO3H2)][Pip])), for which the outcome in data set [3] and in data set [4] was Active. The Drug uptake entry in the data set with HeLa [1] and in the data set on HeLa [2] was “Active” throughout.
`C[C@H](O)[C@H]1NC(=O)[C@@H](CCCNC(=N)N)NC(=O)[C@@H](CCCNC(=N)N)NC(=O)[C@H](CCC(N)=O)NC(=O)[C@H](CCCNC(=N)N)NC(=O)[C@H](Cc2ccc3ccccc3c2)NC(=O)[C@@H]2CCCCN2C1=O`: the Drug uptake result in the data set with HeLa [1] and in the data set on HeLa [2] was “Active” each time.
As to `C[C@H](OP(=O)(O)O)[C@H]1NC(=O)[C@@H](CCCNC(=N)N)NC(=O)[C@@H](CCCNC(=N)N)NC(=O)[C@H](CCC(N)=O)NC(=O)[C@@H](CCCNC(=N)N)NC(=O)[C@@H](CCCNC(=N)N)NC(=O)[C@@H](CCCNC(=N)N)NC(=O)[C@H](CCCNC(=N)N)NC(=O)[C@H](Cc2ccc3ccccc3c2)NC(=O)[C@@H]2CCCCN2C1=O` (cyclo([dR][dR][d(pT)][Pip][2Nal]R[dR][dR][dR]Q)), the Drug uptake entry with HeLa [1] and with HeLa [2] was “Active” throughout.
As for `C[C@H](O)[C@H]1NC(=O)[C@H](CCCNC(=N)N)NC(=O)[C@H](CCCNC(=N)N)NC(=O)[C@H](CCCNC(=N)N)NC(=O)[C@H](CCC(N)=O)NC(=O)[C@H](CCCNC(=N)N)NC(=O)[C@H](CCCNC(=N)N)NC(=O)[C@H](Cc2ccc3ccccc3c2)NC(=O)[C@@H]2CCCCN2C1=O` (cyclo([2Nal]RRQRRR[dT][Pip])), the Drug uptake entry in the data set with HeLa [1] and in the data set on HeLa [2] was “Active” throughout.
